In PMC4118675 (Chembiochem : a European journal of chemical biology, 2014):
Entries after “also recorded” stand apart in the source; their conditions may differ.

Experiments:
FGF signaling = assay: FGF reporter activation in Tg; format: in vivo, zebrafish; details: for in vivo FGF hyperactivation activity (in words): Tg(dusp6:EGFP)pt6 embryos, SAR statement relative to 1
Outline: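 Compound was added from 100X DMSO stocks (1% DMSO final). Time course was imaged hourly for 6 h; dose-response was read at 5 h. Embryos were anaesthetised with MS222 (40 μg/ml) and imaged at 4X (488/525 nm).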

[1] = test system: Recombinant His-tagged Dusp6; assay: In vitro OMFP phosphatase assay, ERK2 induced activation of DUSP6; format: biochemical; details: 100 μM compound, with recombinant ERK2, OMFP substrate
Outline: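 Recombinant His-tagged Dusp6 (250 ng), expressed in bacteria, was preincubated with 100 μM test compound. Recombinant ERK2 (210 ng) was added, then OMFP substrate (100 μM). Fluorescence (485/525 nm) was read every 10 min for 1 h at room temperature. Percent inhibition was taken at 10 min, within the linear range, from three independent experiments (mean ± SD). Vanadate was the positive control; one-way ANOVA with Tukey post hoc test.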

zebrafish embryos = assay: Hatching study in zebrafish embryos; format: in vivo; details: 6 hour exposure followed by washout; for embryos hatched (in words): exposure at their EC50 (1: 10 μM, 7: 5 μM)
EA.hy926 cells = assay: Cytotoxicity in cultured EA.hy926 cells; format: cell-based; details: six hours, concentrations up to 50 μM
Outline: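 EA.hy926 endothelial hybridoma cells were kept in DMEM with 10% FBS and 2 mM glutamine, plated at 10,000/well and allowed to attach overnight. They were exposed for 6 h to five-point 1/3 dilution gradients, with phenylarsine oxide as positive control. Live cells were stained with propidium iodide (1 μg/ml) and Hoechst 33342 (10 μg/ml), then imaged. Scored per field: nuclei count, nuclear condensation, % PI-positive cells.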

human c-Myc-DUSP6 = target: T1, human c-Myc-DUSP6 (Homo sapiens, UniProt Q16828); assay: Chemical complementation assay for DUSP6; format: cell-based
T1 sequence (Q16828 1-381): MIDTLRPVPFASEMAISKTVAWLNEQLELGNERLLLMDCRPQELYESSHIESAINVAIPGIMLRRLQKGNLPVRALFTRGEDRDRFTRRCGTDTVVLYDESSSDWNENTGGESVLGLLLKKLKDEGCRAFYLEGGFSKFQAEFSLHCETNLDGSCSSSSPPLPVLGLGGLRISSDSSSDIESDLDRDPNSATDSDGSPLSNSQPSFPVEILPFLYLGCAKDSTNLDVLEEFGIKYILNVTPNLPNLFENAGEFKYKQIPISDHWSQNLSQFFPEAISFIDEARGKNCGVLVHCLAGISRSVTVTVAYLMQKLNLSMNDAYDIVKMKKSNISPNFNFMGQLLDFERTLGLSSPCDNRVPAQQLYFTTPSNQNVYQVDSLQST
Outline: (§1)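 Human c-Myc-tagged DUSP1 (in pcDNA3.1) or DUSP6 (in pSG5) transfected into HeLa cells, which were grown in DMEM with 10% FBS at 37 °C and 5% CO2. At 48 h, quadruplicate wells got a 15 min treatment with ten two-fold dilutions, then TPA (500 ng/ml) for 15 min. Cells were immunostained for pERK and c-Myc. IC50 came from a four-parameter logistic fit of KS values versus concentration.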

human c-Myc-DUSP1 = target: T2, human c-Myc-DUSP1 (Homo sapiens, UniProt P28562); assay: Chemical complementation assay for DUSP1; format: cell-based
T2 sequence (P28562 1-367): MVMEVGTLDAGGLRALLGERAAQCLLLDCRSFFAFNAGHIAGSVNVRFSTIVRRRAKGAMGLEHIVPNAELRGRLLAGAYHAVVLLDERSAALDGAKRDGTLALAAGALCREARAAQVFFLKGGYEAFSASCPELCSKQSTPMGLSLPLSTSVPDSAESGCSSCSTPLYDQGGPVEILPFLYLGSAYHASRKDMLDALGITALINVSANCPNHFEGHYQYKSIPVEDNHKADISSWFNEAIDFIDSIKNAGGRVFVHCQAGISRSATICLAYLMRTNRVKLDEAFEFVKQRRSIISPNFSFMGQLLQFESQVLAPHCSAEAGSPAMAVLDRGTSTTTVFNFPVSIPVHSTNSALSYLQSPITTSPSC
Outline: as §1

DUSP = details: bacterially produced recombinant protein, no ERK; cited from earlier work
[2] = HeLa chemical complementation assay

| SMILES | in vivo FGF hyperactivation activity (in words) (FGF signaling) | suppression of ERK-stimulated activation of DUSP6 (in words) [1] | other results |
| --- | --- | --- | --- |
| OC1C(=Cc2ccccc2)C(NC2CCCCC2)c2ccccc21 (stereo not shown) [Compound 31, 2-benzylidene-3-cyclohexylaminoindan-1-ol] | abolished activity | insignificant |  |
| O=C1/C(=C/c2ccccc2)C(NC2CCCCC2)c2cc(Br)ccc21 (stereo not shown) [Compound 19] | tolerated | significantly suppressed activation of DUSP6 | embryos hatched by 56 hpf (zebrafish embryos; 20 μM (two times the EC50 for FGF activation)): 100%; cellular toxicity (in words) (EA.hy926 cells): devoid of cellular toxicity |
| O=C1C(=Cc2ccc(Cl)cc2)C(NC2CCCCC2)c2ccccc21 (stereo not shown) [Compound 15] | did not substantially change activity compared to 1 |  |  |
| O=C1/C(=C/c2ccccc2)C(N2CCOCC2)c2ccccc21 (stereo not shown) [Compound 7] | maximal activity | significantly suppressed activation of DUSP6 | embryos hatched (in words) (zebrafish embryos): no embryos hatched |
| O=C1/C(=C/c2ccccc2)C(NC2CCCCC2)c2ccccc21 (stereo not shown) [Compound 1, (E)-2-benzylidene-3-(cyclohexylamino)-2,3-dihydro-1H-inden-1-one] |  | significantly suppressed activation of DUSP6 | time at which GFP expression reached a maximum (FGF signaling; 20 μM, 24 hpf embryos, stable for an additional hour): 5 h; concentration of maximal FGF reporter activation (FGF signaling; 5 hour time point, declined at higher concentrations): 20 µM; IC50 (human c-Myc-DUSP6): 13.3 ± 1.8 µM; IC50 (human c-Myc-DUSP1): 8 ± 0.6 µM; embryos hatched (in words) (zebrafish embryos): no embryos hatched; antiphosphatase activity in traditional biochemical assay (in words) (DUSP): lacked antiphosphatase activity |
| O=C1C(=Cc2ccc(Cl)c(Cl)c2)C(NC2CCCCC2)c2ccccc21 (stereo not shown) [Compound 16] | did not substantially change activity compared to 1 |  |  |
| COc1ccc(/C=C2/C(=O)c3ccccc3C2N2CCOCC2)cc1 (stereo not shown) [Compound 24] | inactive; also recorded: abolished the activity |  | DUSP6 inhibition in mammalian cells (in words) (human c-Myc-DUSP6; [2]): lacked antiphosphatase activity; DUSP1 inhibition in mammalian cells (in words) (human c-Myc-DUSP1; [2]): lacked antiphosphatase activity |
| O=C1C(=Cc2ccccc2)C(Nc2ccccc2)c2ccccc21 (stereo not shown) [Compound 4] | abolished activity |  |  |
